In ChEMBL document CHEMBL4765230, “Discovery of Orally Efficacious Phosphoinositide 3-Kinase δ Inhibitors with Improved Metabolic Stability” (J Med Chem, 2016):

How the values were obtained:
[1] = Mutagenecity in Salmonella typhimurium by Ames test; type: toxicity; details: salmonella enterica subsp. enterica serovar typhimurium
[2] = Inhibition of CYP450 (unknown origin) at 25 uM; type: ADME; details: human
[3] = In vivo inhibition of PI3Kdelta in Lewis rat model of Freund's incomplete adjuvant-induced arthritis at 1 mg/kg, po bid administered for 7 days at 12 hrs interval starting from day 10 to day 16 post-immunization relative to control; type: functional; details: 168 h, time 7 day
In short: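 CIA Lewis rats dosed orally twice daily for 7 days at 0.3, 1 or 3 mg/kg; blood/plasma drug levels taken on day 7, 12 h after final dose, and related to PI3Kδ inhibition at trough.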

[4] = MRT in rhesus monkey at 1 mg/kg, iv measured over 24 hrs by LC/MS/MS analysis; type: ADME, organism-based, Macaca mulatta; details: in vivo
In short: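 Intravenous 1 mg/kg and oral 5 mg/kg doses. Vehicle: 5% ethanol/55% PEG 400/40% water for rats and dogs; 5% ethanol/22% PEG 400/73% water for cynomolgus; 5% ethanol/25% PEG 400/70% water for rhesus. Half-life and MRT from iv; mean ± SD, n = 3 per route.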

[5] = Clearance in rat at 1 mg/kg, iv; type: ADME, organism-based; details: in vivo
[6] = Volume of distribution at steady state in Beagle dog at 1 mg/kg, iv measured over 24 hrs by LC/MS/MS analysis; type: ADME, organism-based, Canis lupus familiaris; details: in vivo, read-out: Vdss
In short: (§1)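 Single intravenous dose of 1 mg/kg. Vehicles: rats and dogs 5% ethanol/55% PEG 400/40% water; cynomolgus monkeys 5% ethanol/22% PEG 400/73% water; rhesus monkeys 5% ethanol/25% PEG 400/70% water. Plasma concentration–time data gave Vss and iv half-life. Reported as mean ± SD, n = 3.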

[7] = Selectivity index, ratio of IC50 for inhibition of human full length PI3K p110alpha/p85alpha to IC50 for inhibition of human full length PI3K p110delta/p85alpha
[8] = target: Phosphatidylinositol 4,5-bisphosphate 3-kinase catalytic subunit gamma isoform (Homo sapiens, UniProt P48736); test: Inhibition of PI3K p110gamma in human basophil assessed as reduction in fMLP-induced basophil activation in presence of 25% serum by flow cytometry analysis; type: tissue-based
Chain of Phosphatidylinositol 4,5-bisphosphate 3-kinase catalytic subunit gamma isoform (P48736 whole entry, canonical isoform): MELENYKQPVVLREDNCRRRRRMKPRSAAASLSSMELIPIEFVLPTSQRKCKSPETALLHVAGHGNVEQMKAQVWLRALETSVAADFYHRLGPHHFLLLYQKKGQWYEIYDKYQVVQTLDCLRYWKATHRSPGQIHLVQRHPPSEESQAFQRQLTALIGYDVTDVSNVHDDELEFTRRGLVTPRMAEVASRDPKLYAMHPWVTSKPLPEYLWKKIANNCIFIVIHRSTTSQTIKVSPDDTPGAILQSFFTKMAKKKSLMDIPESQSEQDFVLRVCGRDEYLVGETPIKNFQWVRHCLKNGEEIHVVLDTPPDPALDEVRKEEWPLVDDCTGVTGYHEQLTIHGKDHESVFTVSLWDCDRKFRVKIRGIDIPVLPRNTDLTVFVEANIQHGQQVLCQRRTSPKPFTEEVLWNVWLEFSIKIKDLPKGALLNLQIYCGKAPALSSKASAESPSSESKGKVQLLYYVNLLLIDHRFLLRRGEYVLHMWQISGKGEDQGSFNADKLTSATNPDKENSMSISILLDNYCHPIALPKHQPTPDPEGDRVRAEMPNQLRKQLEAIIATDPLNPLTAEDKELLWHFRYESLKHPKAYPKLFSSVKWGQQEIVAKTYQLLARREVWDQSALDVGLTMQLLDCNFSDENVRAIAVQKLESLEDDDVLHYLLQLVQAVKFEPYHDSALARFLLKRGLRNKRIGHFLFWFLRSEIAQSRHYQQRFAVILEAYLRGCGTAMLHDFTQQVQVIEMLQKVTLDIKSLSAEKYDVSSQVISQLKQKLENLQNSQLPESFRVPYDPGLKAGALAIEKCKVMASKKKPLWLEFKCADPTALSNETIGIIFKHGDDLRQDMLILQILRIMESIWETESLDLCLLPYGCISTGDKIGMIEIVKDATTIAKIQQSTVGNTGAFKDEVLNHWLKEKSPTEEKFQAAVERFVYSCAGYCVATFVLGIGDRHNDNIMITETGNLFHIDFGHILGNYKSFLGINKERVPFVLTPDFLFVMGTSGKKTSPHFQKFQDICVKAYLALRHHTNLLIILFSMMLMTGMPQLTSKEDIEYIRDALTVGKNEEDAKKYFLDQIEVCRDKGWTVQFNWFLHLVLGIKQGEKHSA
In short: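 Basophil activation via fMLP (p110γ) in 25% serum or in isolated WBCs in low serum, with increasing compound concentrations. Anti-CD63-FITC/anti-CCR3-PE staining; ≥150 (25% serum) or ≥75 (low serum) CCR3-high basophils gated; % CD63-positive normalized to 0.3% DMSO vehicle; concentration corrected for reagent dilution.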

[9] = target: T1, Phosphatidylinositol 4,5-bisphosphate 3-kinase catalytic subunit delta isoform (Homo sapiens, UniProt O00329); test: Inhibition of PI3Kdelta in human whole blood assessed as reduction in anti-FCepsilonR1 mAb-stimulated basophil activation preincubated for 60 mins followed by anti-FCepsilonR1 mAb stimulation and measured after 25 mins by flow cytometry analysis; type: tissue-based
T1 sequence (O00329 whole entry): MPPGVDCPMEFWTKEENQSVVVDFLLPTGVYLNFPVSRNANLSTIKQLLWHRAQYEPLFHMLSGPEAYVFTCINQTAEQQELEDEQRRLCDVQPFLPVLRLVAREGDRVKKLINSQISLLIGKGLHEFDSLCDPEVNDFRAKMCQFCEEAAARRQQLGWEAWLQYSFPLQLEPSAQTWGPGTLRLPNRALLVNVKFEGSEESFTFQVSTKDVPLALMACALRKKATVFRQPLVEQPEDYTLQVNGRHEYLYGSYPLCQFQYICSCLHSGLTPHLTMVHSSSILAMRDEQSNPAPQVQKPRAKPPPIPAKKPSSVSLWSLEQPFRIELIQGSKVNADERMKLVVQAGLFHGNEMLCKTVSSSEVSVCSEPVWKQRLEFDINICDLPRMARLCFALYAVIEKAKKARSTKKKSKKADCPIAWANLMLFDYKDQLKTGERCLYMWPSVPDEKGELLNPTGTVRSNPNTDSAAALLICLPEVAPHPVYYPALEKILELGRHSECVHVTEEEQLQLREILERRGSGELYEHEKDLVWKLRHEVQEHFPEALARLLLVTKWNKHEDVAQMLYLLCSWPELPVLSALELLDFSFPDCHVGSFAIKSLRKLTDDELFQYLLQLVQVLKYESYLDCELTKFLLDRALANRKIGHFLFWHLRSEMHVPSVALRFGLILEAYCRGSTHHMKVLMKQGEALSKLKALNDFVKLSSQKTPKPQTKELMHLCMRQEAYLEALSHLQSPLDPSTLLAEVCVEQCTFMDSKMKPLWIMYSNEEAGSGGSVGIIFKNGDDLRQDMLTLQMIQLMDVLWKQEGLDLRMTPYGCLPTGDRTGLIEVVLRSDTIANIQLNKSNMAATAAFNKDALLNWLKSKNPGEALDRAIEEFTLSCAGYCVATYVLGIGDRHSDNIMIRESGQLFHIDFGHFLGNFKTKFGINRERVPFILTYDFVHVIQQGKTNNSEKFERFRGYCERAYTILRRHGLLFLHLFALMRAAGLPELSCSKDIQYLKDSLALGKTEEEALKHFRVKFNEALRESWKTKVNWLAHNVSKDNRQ

[10] = test system: Rattus norvegicus; test: Antiarthritic activity in Lewis rat model of Freund's incomplete adjuvant-induced arthritis assessed as inhibition of cartilage damage at 0.3 to 3 mg/kg, po bid administered for 7 days at 12 hrs interval starting from day 10 to day 16 post-immunization by microscopic analysis relative to control; type: functional; design: scale not given: the % may be the effect or the level left; details: dose 0.3-3 mg/kg, time 7 day
In short: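 Female Lewis rats with established collagen-induced arthritis dosed orally twice daily for 7 days at 0.3, 1 and 3 mg/kg, starting day 10 after second collagen immunization. Joint histopathology scored for pannus formation, cartilage damage, bone resorption and periosteal bone formation; ED50 derived. n = 8/treatment group, n = 4 normal controls.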

[11] = Terminal half life in rhesus monkey at 1 mg/kg, iv measured over 24 hrs by LC/MS/MS analysis; type: ADME, organism-based, Macaca mulatta; details: in vivo, read-out: beta t1/2 (converted); in short: as §1
[12] = Oral bioavailability in rat at 5 mg/kg; type: ADME, organism-based; details: in vivo
[13] = test system: Rattus norvegicus; test: Antiarthritic activity in Lewis rat model of Freund's incomplete adjuvant-induced arthritis assessed as reduction in ankle swelling at 1 mg/kg, po bid administered for 7 days at 12 hrs interval starting from day 10 to day 16 post-immunization by caliper method relative to control; type: functional; design: scale not given: the % may be the effect or the level left; details: time 7 day
In short: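 Established collagen-induced arthritis in female Lewis rats; oral dosing twice daily for 7 days from day 10 after second immunization. Right and left ankle diameters measured by caliper daily, days 9–18; ankle diameter AUC over days 11–18 compared with arthritic vehicle group (ANOVA, p < 0.05). n = 8/treatment group.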

[14] = target: Phosphatidylinositol 4,5-bisphosphate 3-kinase catalytic subunit alpha isoform (Mus musculus, UniProt P42337); test: Inhibition of PI3K p110alpha in mouse embryonic fibroblast cells assessed as reduction in PDGF-induced AKT phosphorylation at S473 residue preincubated for 2 hrs followed by PDGF stimulation and measured after 10 mins; design: species or system MEF
Chain of Phosphatidylinositol 4,5-bisphosphate 3-kinase catalytic subunit alpha isoform (P42337 whole entry, canonical isoform): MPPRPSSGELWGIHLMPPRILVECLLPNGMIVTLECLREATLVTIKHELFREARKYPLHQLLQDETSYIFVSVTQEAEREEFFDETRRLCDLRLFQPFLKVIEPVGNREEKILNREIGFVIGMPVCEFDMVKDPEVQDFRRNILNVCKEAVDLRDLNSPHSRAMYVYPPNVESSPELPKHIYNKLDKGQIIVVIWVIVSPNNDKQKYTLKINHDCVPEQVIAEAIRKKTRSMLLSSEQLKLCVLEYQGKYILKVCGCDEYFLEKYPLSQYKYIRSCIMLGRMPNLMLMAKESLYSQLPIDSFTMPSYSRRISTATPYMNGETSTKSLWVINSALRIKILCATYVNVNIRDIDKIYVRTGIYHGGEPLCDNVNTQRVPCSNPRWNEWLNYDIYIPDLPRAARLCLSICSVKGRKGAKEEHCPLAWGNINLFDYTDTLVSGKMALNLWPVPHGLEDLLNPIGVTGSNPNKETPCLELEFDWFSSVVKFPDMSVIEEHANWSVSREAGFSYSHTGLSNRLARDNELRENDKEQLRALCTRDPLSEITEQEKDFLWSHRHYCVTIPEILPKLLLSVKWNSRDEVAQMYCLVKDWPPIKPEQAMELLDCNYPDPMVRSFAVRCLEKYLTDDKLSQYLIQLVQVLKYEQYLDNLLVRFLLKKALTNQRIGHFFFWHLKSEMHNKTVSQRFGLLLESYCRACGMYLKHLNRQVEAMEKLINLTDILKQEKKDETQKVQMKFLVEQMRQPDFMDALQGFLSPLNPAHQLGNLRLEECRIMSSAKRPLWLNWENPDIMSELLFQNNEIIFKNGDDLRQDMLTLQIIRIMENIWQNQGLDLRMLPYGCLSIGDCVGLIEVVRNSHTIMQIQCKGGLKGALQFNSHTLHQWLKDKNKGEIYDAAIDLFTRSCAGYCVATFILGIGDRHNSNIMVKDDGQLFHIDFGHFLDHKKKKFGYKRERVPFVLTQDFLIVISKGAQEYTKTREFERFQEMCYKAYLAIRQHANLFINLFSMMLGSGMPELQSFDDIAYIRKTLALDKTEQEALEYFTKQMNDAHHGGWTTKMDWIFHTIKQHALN
In short: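 MEFs grown overnight in DMEM/15% FBS, starved 2 h in 0.1% FBS, treated 2 h with compound at various concentrations, then stimulated with PDGF (10 ng/mL) 10 min at 37 °C. Lysates probed for total Akt and phospho-Akt S473 by capillary immunoassay; geometric mean, triplicate.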

- inhibition (INH) [2]: Not Active
- MRT [4]: 2 h
- clearance [5]: 7.17 mL/min/kg
- Vd [6]: 1.03 L/kg
- Ratio IC50 [7]: 750
- EC50 [8]: 581 nM
- EC50 [9]: 1 nM
- half-life [11]: 2.45 h
- bioavailability [12]: 57%
- EC50 [14]: 1170 nM
SMILES: N#Cc1c(N)nc(N)nc1N[C@H](c1nc2c(F)ccc(Cl)c2c(=O)n1-c1cccnc1)C1CC1 [GS-9901]
- Activity [1]: Non-Toxic
- inhibition in vivo at 1 mg/kg [3]: 80%
- Activity [10]: 50%
- Activity [13]: 67%
